# Compounds with a hit are over-represented: about 2.7% of the library has one in this group of screens.
# Yeast lifespan up – extends the lifespan of yeast; AID 775; inhibition of the nicotinamide effect, % at 10 µM; S. cerevisiae growth with nicotinamide, OD615; deaD strain in restrictive glucose medium; hit rate 0.68% among 130,000;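 active = inhibition above a set limit, placed 3 SD over the median of all compounds, cut at about 26% in these data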;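 note: 0% = nicotinamide-treated wells and 100% = cells grown without nicotinamide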
#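 Material: Modified budding yeast, DeaD strain | Medium: Restrictive glucose medium | Probe or stimulus: 1.5 mM nicotinamide | Dosing: Single dose 10 µM compound, 0.25% DMSO | Times: 48 h at 30 °C | Technique: OD615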
# Phagocytosis inh – macrophage phagocytosis inhibition; J774A.1 macrophage IgG-bead phagocytosis, imaging; inhibition, % at 5 µM; hit rate 0.07% among 110,000;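 active = inhibition above the mean of the plate negative controls plus 5 SD, cut at about 13% in these data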;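 note: phagocytic index as fraction of beads internalized from green versus red external bead signal; plate controls were DMSO negative control for no effect and cytochalasin-D positive control for full effect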
# BB579 growth dn – chemicals that inhibit yeast BB579 growth in restrictive medium (lifespan-shortening candidates) | inhibition, % at 10 µM | hit rate 0.51% among 140,000 | S. cerevisiae BB579 growth, OD615, 48 h;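 active = inhibition above a set limit, 3 SD over the mean compound inhibition, cut at about 44% in these data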
#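 Test system: Saccharomyces cerevisiae DeaD strain BB579, replicative lifespan model yeast | Buffer or medium: Restrictive CSMM-D medium | Doses: One dose, 10 µM compound with 0.25% DMSO | Incubation: 48 h exposure, 30 °C | Detection: Culture absorbance at 615 nm | Control set: Amphotericin B at 10 µg/mL as positive control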
# RAM inhibit – yeast RAM network inhibition | S. cerevisiae dse1pr::URA3 reporter, 5-FOA growth OD615, 2 d; analog-sensitive cbk1-as2 kinase mutant strain | inhibition, % at 50 µM | hit rate 1.8% among 190,000;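 active = inhibition above a set limit, 3 SD over mean compound inhibition, cut at about 8.4% in these data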;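 note: 0% = DMSO-only wells with no growth and 100% = 10 µM 1-NA-PP1 full growth; inhibition rescues growth on 5-FOA so higher OD means more RAM inhibition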
# Starred values were filed as active, the others as inactive; · = not tested or not shown; + = active, no number.
SMILES,Yeast lifespan up,Phagocytosis inh,BB579 growth dn,RAM inhibit
Nc1c(C(=O)Nc2ccccc2)sc2nc(-c3ccco3)ccc12,-18,-1,-11,11*
O=C(CS(=O)CC(=O)N(c1ccccc1)C(C(=O)NC1CCCC1)c1cccs1)Nc1ccc(F)cc1 (configuration not stated),-16,0,-31,4
COc1ccc(/C=C2\SC(=S)N(CC(=O)NCCO)C2=O)cc1,·,·,·,0
O=C(NCC(=O)N(c1ccc(F)cc1)C(C(=O)NC1CCCC1)c1cccnc1)c1cccs1 (configuration not stated),·,·,·,8.9*
Cc1ccccc1Nc1nc(CSc2nnnn2-c2ccccc2)cs1,-17,-1,-55,2
Cc1ccc(-n2c(-c3ccccc3)c[n+]3c2CCc2ccccc2-3)c(C)c1,·,·,·,2
CN1CCN(C(=O)c2cc(C(C)(C)C)cc(C(C)(C)C)c2)CC1,·,·,·,0
Cc1csc(NC(=O)c2cccn2C)n1,-20,·,-22,1
O=C(COc1ccc2ccccc2c1)Nc1cccc(C(=O)Nc2ccccc2C(=O)O)c1,64*,-7,-35,5
Cc1ccccc1-n1nnnc1SC1CCOC1=O (configuration not stated),-8,2,-78,1
Cc1cc(C)cc(NC(=S)NCCCO)c1,8,·,-36,2
CCN(C(=O)COC(=O)c1c2c(nc3ccccc13)/C(=C/c1ccccc1)CC(C)C2)C1CCS(=O)(=O)C1 (configuration not stated),-2,0,-23,6
Nc1nc(CSc2ccccc2)nc(N2CCCCC2)n1,·,·,·,1
CSc1nc(Cl)c(Cc2ccc(OC(C)C)cc2)c(N(C)C)n1,8,-12,-11,8.9*
O=C(O)c1cccc(NC(=S)NC(=O)c2ccc(-c3ccccc3)cc2)c1,·,·,·,5
COC(=O)c1sccc1NC(=O)CSc1cc(Cl)ccc1Cl,-14,·,-34,9.5*
O=C(Nc1nccs1)C1CCCN1S(=O)(=O)c1ccc(F)cc1 (configuration not stated),7,+,-22,1
CCOc1cc(S(=O)(=O)NCCc2cccc(C)c2)c(OCC)cc1-n1cnnn1,-15,1,3,8.8*
O=S(=O)(/N=C/c1c(O)ccc2ccccc12)c1cccs1,30*,-1,-20,-1
Cc1ccc2[nH]c3c(c2c1)CC/C(=C/c1ccccc1)C3=O,81*,3,-86,4
COc1ccc([N+](=O)[O-])cc1NC(=O)C(C)OC(=O)/C=C/c1ccco1 (configuration not stated),-7,-3,-70,3
CCSc1nnc(NC(=O)c2cnccn2)s1,·,0,·,·
Cc1ccc2cc(C)c3nnc(SCC(=O)c4cccs4)n3c2c1C,-5,0,-61,2
CCOc1ccccc1C(=O)Nc1ccccc1O,-27,-2,-20,0
CCSc1nnc(NC(=O)COc2cccc3ccccc23)s1,-6,-1,-40,9.7*
SMILES,Yeast lifespan up,Phagocytosis inh,BB579 growth dn,RAM inhibit
COc1ccc(/C=C/c2cc(=O)c3cc(Cl)ccc3o2)cc1,0,-3,-43,10*
CCOC(=O)NC(=O)c1cn(CCN(C)C)c(=O)[nH]c1=O,-1,-2,8,1
CC(C)n1nc(C(=O)Oc2ccc(Cl)cc2)c2ccccc2c1=O,29*,-3,-32,7
CCCCC(=O)Nc1cccc(C(=O)Nc2ccccc2C(=O)O)c1,·,·,·,2
CCOc1ccccc1/C=N/Nc1ccccc1[N+](=O)[O-],3,1,-15,9.8*
COc1ccccc1/C=C(/C(=O)OCC(=O)N(C)Cc1ccccc1)c1ccccc1,-2,1,-13,10*
N#CC1(c2nc3ccccc3[nH]2)CC1c1ccc2c(c1)OCO2 (configuration not stated),-15,-2,-17,0
Cc1cc(CN(C)Cc2c(C(=O)N3CCCCCCC3)nc3ccc(Cl)cn23)n[nH]1,·,·,·,2
Cc1ccc2nc(-c3ccc(NS(C)(=O)=O)cc3)cc(-c3ccccc3)c2c1,-30,·,90*,-2
O=C(CCN1C(=O)/C(=C/c2ccccc2)SC1=S)NNC(=O)c1cccnc1,-1,·,-34,9.6*
NS(=O)(=O)c1ccc(NC(=O)CSc2nnc(COc3ccccc3Cl)n2C2CC2)cc1,-5,1,-46,9.5*
CC1=NN(C(=O)Cn2nc([N+](=O)[O-])c(Br)c2C)C(O)(C(F)(F)F)C1 (configuration not stated),2,-1,10,1
CCCCN1C(=O)/C(=C/C=C2\Oc3ccccc3N2CC)SC1=S,·,·,·,6
Cn1cccc1C(=O)Nc1nc(-c2ccccn2)cs1,-20,-1,46*,0
CC(=O)Nc1ccc(S(=O)(=O)Oc2cccc(/C=N/N=C3/NC(=O)C(CC(=O)O)S3)c2)cc1 (configuration not stated),·,·,·,1
C/C(=N\Nc1ccc([N+](=O)[O-])cc1)c1ccc(N)cc1,-10,-2,97*,-2
CCc1nnc(NC(=O)C2c3ccccc3Oc3ccccc32)s1,·,·,1,4
COc1ccc(OCC(O)Cn2cnc(-c3ccc(Br)cc3)c2)cc1 (configuration not stated),·,·,-25,4
O=C(/C=C/Sc1ccccc1)c1ccc(Cl)cc1,28*,-2,-58,1
C/C(=N\NS(=O)(=O)c1ccccc1)c1ccc2c(c1)OCCO2,-4,-8,-39,1
Cc1ccc(N2C(=O)CC2(C#N)c2ccc(OCc3ccccc3)cc2)cc1 (configuration not stated),12,-1,-16,8
O=C(C(=O)N1CCCc2ccccc21)N1CCCc2ccccc21,1,·,-8,0
CC(O)CNCCCOc1ccc(Cl)cc1C(C)(C)C (configuration not stated),·,·,·,0
COc1cc(OC)c(-c2c3cc(O)c(=O)cc-3oc3cc(O)c(O)cc23)cc1OC,9,-9,4,10*
Cc1ccc(CSc2ncnc3c2cnn3-c2ccc(C)cc2)cc1,4,-3,-28,9.5*
SMILES,Yeast lifespan up,Phagocytosis inh,BB579 growth dn,RAM inhibit
COc1ccc(C(=O)N/C(=C\c2cccc3ccccc23)C(=O)NCCc2c[nH]c3ccccc23)cc1OC,-3,·,-76,8.8*
CCCCN(C(=O)Cc1cccc(F)c1)c1c(N)n(CCC)c(=O)[nH]c1=O,·,·,·,2
CCSc1ncc(/C=N/Nc2ccccc2)n1C,-18,0,30,-1
CCNS(=O)(=O)c1ccc(CCC(=O)Nc2ccccc2)cc1,·,·,·,2
COc1cc(C(=O)NC(=S)NNC(=O)c2cnccn2)cc(OC)c1OC,9,-6,88*,0
O=C(CN1CCCc2ccccc21)N/N=C/c1c(O)ccc2ccccc12,1,-19,-4,0
COc1ccc(C)cc1S(=O)(=O)N1CCC(C(=O)NCCc2ccccc2)CC1,28*,2,8,0
CCOc1c(Cl)cc(C(=O)Nc2cccc(C(=O)O)c2)cc1Cl,·,·,·,1

# Screens (PubChem BioAssay)
